Compounds with a hit are over-represented: about 2.4% of the library has one in this group of screens.
MC4R antag cAMP – antagonists of human melanocortin 4 receptor (MC4R); P32245; MC4R-expressing cells, MTII-stimulated cAMP, LANCE TR-FRET; inhibition, % at 6.5 µM; 360,000 tested, 0.48% active; AID 540295;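 active = inhibition above its plate's cutoff, the mean of tested wells on that plate plus 3 SD, cut at about 29% in these data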
Target sequence (P32245 whole entry, looked up): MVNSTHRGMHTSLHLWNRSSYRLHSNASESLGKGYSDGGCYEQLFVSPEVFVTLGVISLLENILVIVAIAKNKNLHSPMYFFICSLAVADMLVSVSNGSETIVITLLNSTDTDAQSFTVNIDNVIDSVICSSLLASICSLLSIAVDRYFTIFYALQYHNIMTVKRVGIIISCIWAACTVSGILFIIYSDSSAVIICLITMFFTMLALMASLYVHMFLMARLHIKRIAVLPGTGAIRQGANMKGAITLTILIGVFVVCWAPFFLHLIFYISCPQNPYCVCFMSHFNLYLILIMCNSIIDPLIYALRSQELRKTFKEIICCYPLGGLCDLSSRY
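System – human MC4R-expressing U2OS cells · Also added – Melanotan II · Dosing – one concentration, 6.5 µM nominal · Timing – 30-min compound, 1-h challenge, 1-h detection, room temperature · Measured by – Eu-cAMP/anti-cAMP TR-FRET, emission 671 nm · Replicates – singlicate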
MC4R barr agon – activates human MC4R beta-arrestin recruitment; P32245; U2OS MC4R beta-arrestin complementation, luminescence; percent of melanotan II response, DMSO zero; activation, % at 8.9 µM; 360,000 tested, 0.98% active; AID 540308;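 active = activation above a per-plate cutoff, the mean activation of sample wells on that plate plus 3 SD, cut at about 8% in these data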
MOR-DOR ag – OPRM1-OPRD1 heterodimerization agonism | P35372+P41143 | cells, luminescence | activation, % at 9.3 µM | 340,000 tested, 0.3% active | AID 504326; in the data active = activation above about 18%
OPRM1-OPRD1 inv – mu-delta opioid heterodimer inverse agonism. P35372+P41143. inhibition, % at 9.3 µM. AID 504357. 340,000 tested, 0.21% active. cell-based MOR-DOR heterodimer luminescence; in the data active = inhibition above about 22%, passing the limit was not always enough
HTR5A inv ag – inverse agonist of human HTR5A in OPRM1-OPRD1 counter-screen | AID 504634 | 340,000 tested, 0.083% active | P47898 | inhibition, % at 9.3 µM | HTR5A cell line, luminescence, inverse agonism; in the data active = inhibition mostly above about 23%, no sharp cut-off; inactive = mostly below about 18%
Target sequence (P47898 whole entry, looked up): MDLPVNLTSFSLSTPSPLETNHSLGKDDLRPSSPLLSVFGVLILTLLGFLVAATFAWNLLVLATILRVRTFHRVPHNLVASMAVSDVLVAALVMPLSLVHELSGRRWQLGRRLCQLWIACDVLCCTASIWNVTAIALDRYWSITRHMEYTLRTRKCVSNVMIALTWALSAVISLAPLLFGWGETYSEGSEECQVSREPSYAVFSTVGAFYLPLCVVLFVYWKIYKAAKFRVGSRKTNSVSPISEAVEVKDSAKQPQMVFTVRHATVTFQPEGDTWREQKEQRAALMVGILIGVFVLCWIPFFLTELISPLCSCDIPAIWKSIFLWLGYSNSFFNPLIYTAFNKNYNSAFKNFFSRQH
HTR5A ag ctr – activates human HTR5A in OPRM1-OPRD1 agonist counter-screen. 340,000 tested, 0.61% active. activation, % at 9.3 µM. P47898. HTR5A agonist assay, luminescence, cell-based; in the data active = activation mostly above about 9.5%, no sharp cut-off; inactive = mostly below about 7.6%
Large screens that a line does not name were inactive.

CCN(CC)CCCN(Cc1cc2cc3c(cc2[nH]c1=O)OCO3)C(=S)NC	HTR5A ag ctr 11
Cc1cc(=O)[nH]c(SCC(=O)Nc2ccc(Br)cn2)n1	HTR5A ag ctr 13
COC(=O)c1cc(S(=O)(=O)N2CCN(c3cccc(Cl)c3)CC2)c[nH]1	MC4R barr agon 9.1
Cc1nc(Nc2cc(F)ccc2C)c2nnn(Cc3ccccc3)c2n1	none
O=C(NCc1ccco1)/C(=C/c1ccc(C(F)(F)F)cc1)c1nc2ccccc2[nH]1	none
CCCc1nnc(SCC(=O)N2CCOCC2)n1Cc1ccco1	HTR5A ag ctr 9.6
O=C(NC(=S)Nc1ccccc1N1CCCCC1)c1ccccc1	MC4R barr agon 9.1
COc1ccc(CN(C)C(=O)[C@H](Cc2ccccc2)NC(=O)c2ccco2)c(OC)c1	none
COc1c(C(CC(C)C)OC(C)=O)ccc2c1C(=O)OCc1cc(C)cc(O)c1O2 (stereo not drawn)	MC4R barr agon 8.6
O=C(NCCCN1CCCC1=O)Nc1ccc([N+](=O)[O-])cc1	none
COc1ccc(-n2c(Cn3c(=O)sc4ccccc43)nnc2SC)cc1	HTR5A ag ctr 12
C=CCOC(=O)C1=C(C)NC(SCC(=O)Nc2nccs2)=C(C#N)C1c1cccs1 (stereo not drawn)	none
Cc1ccc(-c2nnc(N3CCN(c4ccccn4)CC3)c3ccccc23)cc1	HTR5A ag ctr 13
COc1ccc(C(=O)NCc2ccc(-c3nc4ccccc4s3)cc2)cc1	none
Cc1cccc(NC(=O)COc2cccc3c2CCN(C)C3=O)c1C	none
O=C(NCCCC1CCCC1)C1CCC(=O)N(Cc2ccc(Cl)cc2)C1 (stereo not drawn)	none
CCOC(=O)C1=C(COC(=O)CNS(=O)(=O)c2ccc(NC(C)=O)cc2)NC(=O)NC1C (stereo not drawn)	none
O=c1[nH]c(SCc2nc3c(cnn3-c3ccccc3)c(=O)[nH]2)nc2ccccc12	none
Clc1ccc(OCCCNCc2ccccc2)c2ccccc12	HTR5A ag ctr 10
CC(c1ccccc1)C1CC(=O)N(c2ccccc2)C1=O (stereo not drawn)	OPRM1-OPRD1 inv 35.4, HTR5A inv ag 36.1
CCCN(CCC)C(=O)CSc1nc2n[nH]c(C)c2c(=N)n1-c1ccc(OCC)cc1	none
Cc1cc2c(c(=O)o1)C(c1cccs1)C(C#N)=C(N)O2 (stereo not drawn)	none
Cc1ccccc1OCCCC(=O)NCc1ccco1	none
COc1ccc(CCNC(=O)c2cc(-c3ccccc3)on2)cc1OC	MC4R barr agon 9.5
COc1ccc(-n2cnnc2SCC(=O)Nc2cccnc2Cl)cc1	none
O=C(NCC1(c2ccccc2)CCCC1)C(=O)NCC1(c2ccccc2)CCCC1	HTR5A ag ctr 9.9
COc1ccc(Nc2nc(N)nc(CCl)n2)cc1	MC4R barr agon 17.6, MOR-DOR ag 21.2, HTR5A ag ctr 48.4
O=C(NCc1nnc(SCC(=O)N2CCCCC2)o1)c1ccc(F)cc1	none
COc1ccccc1CNCc1ccc(C)cc1	none
Oc1c(Cl)cc(Cl)cc1C=Nc1cc(C(F)(F)F)ccc1N1CCc2ccccc2C1	MC4R antag cAMP 29
O=C(CN1CCN(C(=O)c2ccc(-c3nc4ccccc4s3)o2)CC1)Nc1ccc(F)cc1	none
CC(=O)c1ccc(NC(=O)CSc2ccsc2[N+](=O)[O-])cc1	HTR5A ag ctr 9.4
COc1cccc(CN2CCCC(C(=O)c3ccc4c(c3)OCO4)C2)c1OC (stereo not drawn)	none
Cc1ccccc1C(=O)NCCCNC(=O)c1ccccc1C	none (no result: MOR-DOR ag, OPRM1-OPRD1 inv, HTR5A inv ag, HTR5A ag ctr)
COc1cc2cc3c(N)c(C(=O)NCc4ccco4)sc3nc2cc1OC	none
CCOC(=O)N1CCC(NC(=O)CSCc2nc(-c3ccc(OC)cc3)oc2C)CC1	HTR5A ag ctr 11
OC1(c2cccc(C(F)(F)F)c2)CCN(c2ccc(-c3ccccc3)nn2)CC1	MC4R barr agon 9.2
Oc1ccc(Cl)cc1Nc1nc(NCC2CCCO2)c2ccccc2n1 (stereo not drawn)	MC4R barr agon 11.8
CC(NC(=O)c1cccs1)C(c1cccs1)N1CCN(c2ccccc2)CC1 (stereo not drawn)	none
N#Cc1c(-c2ccccc2)cc(C2CC2)nc1N	none
CC(C(=O)Nc1cccc(S(=O)(=O)N2CCOCC2)c1)N1CCN(C)CC1 (stereo not drawn)	none
CCN(CC)S(=O)(=O)c1ccc2[nH]c(=O)[nH]c2c1	HTR5A ag ctr 9.5
O=C(COc1ccccc1Br)Nc1ccccc1C(F)(F)F	MC4R barr agon 9.4
O=C(/C=C/c1ccc(Cl)cc1)NCc1cccs1	HTR5A ag ctr 13
O[C@@H](c1cc(C(F)(F)F)nc2c(C(F)(F)F)cccc12)[C@H]1CCCCN1	MOR-DOR ag 21
Cc1ccc2nc(-c3ccccc3)cc(C(=O)Nc3cccnc3)c2c1	HTR5A ag ctr 13
CCCC(=O)OCCNc1cc(Sc2nccn2C)c2nonc2c1[N+](=O)[O-]	OPRM1-OPRD1 inv 40.2
CN(C)S(=O)(=O)c1cccc(COC(=O)c2ccc3c(c2)OCO3)c1	none
COc1ccc(CN(C)C(C)C(=O)Nc2cccc3ccccc23)cc1 (stereo not drawn)	none
Cc1ccc(S(=O)(=O)NCc2ccc(C(=O)N3CCN(c4ccc([N+](=O)[O-])cc4)CC3)cc2)cc1	HTR5A ag ctr 11
CCOC(=O)N1CCC(N2CCCC(C(=O)c3ccccc3OC)C2)CC1 (stereo not drawn)	none
COc1ccc(C(=O)c2sc3nc(-c4ccc(OC)cc4)ccc3c2N)cc1	MC4R barr agon 9.2
CC(C)(C)c1ccc(C(=O)c2c[nH]c(C(=O)NCCc3ccccn3)c2)cc1	HTR5A ag ctr 9.4
O=C1[C@H](Oc2ccccc2)[C@@H](c2ccccc2)N1c1ccncc1	HTR5A ag ctr 9.4
CCN1C(=O)[C@H]2[C@@H](c3ccc(-c4ccc(F)cc4)c(OC)c3)N[C@@](Cc3ccccc3)(C(=O)OC)[C@H]2C1=O	none
Cc1ccccc1OCC(=O)N(Cc1ccc(N(C)C)cc1)C1CCS(=O)(=O)C1 (stereo not drawn)	none
CC(C)(C)c1ccc(C(=O)Cn2nc(C(=O)O)c3ccccc3c2=O)cc1	MC4R barr agon 8.7
CCC(=O)N1CCc2cc(Br)c(S(=O)(=O)CCC(=O)NCCc3ccccc3)cc21	none
COCCN1CCN(C(=O)c2cc(COc3ccc(F)c(F)c3)on2)CC1	none
Clc1cccc(-c2noc3ncnc(Nc4ccc5c(c4)OCO5)c23)c1	none
Cc1ccc(NC(=S)NNC(=S)Nc2cccc(C(F)(F)F)c2)cc1	none
O=c1ccc2c([nH]1)CCCCCCCCCC2	none
COc1ccc(OC)c2sc(N(CCCN(C)C)C(=O)CCS(=O)(=O)c3ccccc3)nc12	none
O=C(O)c1ccc(N=N/C(=N\Nc2ccc(C(=O)O)cc2)c2ccccc2)cc1	OPRM1-OPRD1 inv 30.7, HTR5A inv ag 35.3
CCCCc1nnc(NC(=O)c2oc3ccccc3c2C)s1	MC4R barr agon 9.1

Screens as filed in PubChem BioAssay.
